Test results taken from BindingDB's records for doi:10.1016/j.bmcl.2019.126908 (University of California Davis, 2020).

Target: T1, Bifunctional epoxide hydrolase 2 (Homo sapiens, UniProt P34913)
T1 sequence (P34913 whole entry): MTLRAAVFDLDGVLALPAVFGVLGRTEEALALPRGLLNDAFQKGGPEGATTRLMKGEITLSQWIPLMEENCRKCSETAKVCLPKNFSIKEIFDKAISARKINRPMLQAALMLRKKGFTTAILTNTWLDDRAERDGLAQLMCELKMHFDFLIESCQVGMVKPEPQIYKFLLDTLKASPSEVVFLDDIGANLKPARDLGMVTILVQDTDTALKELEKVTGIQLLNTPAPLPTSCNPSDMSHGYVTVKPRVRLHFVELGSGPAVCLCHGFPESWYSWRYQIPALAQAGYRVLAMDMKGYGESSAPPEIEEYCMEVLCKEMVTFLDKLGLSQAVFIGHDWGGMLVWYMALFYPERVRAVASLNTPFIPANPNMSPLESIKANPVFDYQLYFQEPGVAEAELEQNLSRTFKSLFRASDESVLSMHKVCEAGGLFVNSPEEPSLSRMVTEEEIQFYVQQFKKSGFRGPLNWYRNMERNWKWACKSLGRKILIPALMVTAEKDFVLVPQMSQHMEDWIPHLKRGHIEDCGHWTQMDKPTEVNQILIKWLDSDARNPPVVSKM
Assay: Inhibition of human soluble epoxide hydrolase by kinetic fluorescent assay
How it was run: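 Kinetic fluorescent read-out; each value is the mean of three separate experiments.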

Row | Compound | IC50 [nM]
1 | CC(NC(=O)Nc1ccccc1F)C12CC3CC(CC(C3)C1)C2 (configuration not stated) | 56
2 | O=C(Nc1ccc(C23CC4CC(CC(C4)C2)C3)cc1)Nc1ccccc1F | 94
